High-throughput results: PubChem, several laboratories
FAK inh: FAK kinase inhibitors, primary screen, biochemical; biochemical FAK kinase activity assay; 97,000 compounds, 0.84% hits; Focal adhesion kinase 1 (Homo sapiens), Q05397; inhibition, %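 (tested at 7 µM)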; in the data active means inhibition above about 19%;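 further: 0% = DMSO and 100% = reference compound high control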
PLK1 kinase inh: human PLK1 kinase inhibitors, primary screen, biochemical, TR-FRET. Serine/threonine-protein kinase PLK1 (Homo sapiens), P53350. recombinant PLK1 kinase, TR-FRET peptide phosphorylation. inhibition, % at 10 µM. 97,000 compounds, 0.53% hits;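 active means inhibition of 50% or more in the single-concentration screen; inactive means inhibition below 50%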;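 further: 0% = DMSO max control and 100% = H-89 dihydrochloride min control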
hDAT+cocaine: changed hDAT dopamine uptake under cocaine IC80, either direction, primary screen, cocaine antagonist project, cell-based, LLC-PK1 hDAT, [14C]-dopamine uptake, MLSMR; AID 449768, 2010; LLC-PK1 hDAT cells, [14C]-dopamine uptake with cocaine IC80; actives deviate in either direction; 110,000 compounds, 1.3% hits; B-score at 10 µM; Sodium-dependent dopamine transporter (Homo sapiens), Q01959;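 active means Z score or B-score, a plate-position-corrected score, falls beyond the plate's 99.7% confidence bounds, in either direction; inactive means both scores lie inside the 99.7% bounds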;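 further: scored against the spread of the other compound wells on the same plate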
HIV Rev-RRE inh: HIV-1 Rev-RRE binding inhibitors, primary screen, biochemical, FRET, protein-RNA interaction | P05866 | Rev peptide-RRE RNA binding | inhibition, % at 8 µM | 97,000 compounds, 0.79% hits | AID 704, 2007;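 active means inhibition above the screen-wide mean plus 3 SD, cut at about 35% in these data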;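 further: 0% = median DMSO wells and 100% = median Neomycin B control wells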
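Test system: Cy5-tagged RRE RNA duplex with fluorescein-tagged Rev peptide; Probe or stimulus: labelled Rev peptide; Schedule: 5 min preincubation and 15 min binding, 25 °C; Signal: FRET fluorescence readout; Evaluation: % inhibition from 671/540 nm acceptor-to-donor ratio, scaled between controls; Control set: DMSO and neomycin B.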
PLK1 PBD inh: Plk1 polo box domain binding inhibitors, primary screen, biochemical, fluorescence polarization | inhibition, %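 (tested at about 20 µM)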 | Plk1 PBD phosphopeptide binding | Serine/threonine-protein kinase PLK1 (Homo sapiens), P53350 | 97,000 compounds, 0.13% hits; in the data active means inhibition above about 34%, passing the limit was not always enough
EphB4 ephrin blk: EphB4-ephrin-B2 interaction antagonists, primary screen, biochemical, TNYL-RAW peptide probe, fluorescence polarization; EphB4 LBD / TNYL-RAW-Alexa532 peptide; inhibition, % at 7 µM; 97,000 compounds, 0.15% hits; AID 720, 2007;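 active means inhibition above the screen-wide mean inhibition plus 3 SD, cut at about 15% in these data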;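 further: 0% = DMSO wells and 100% = excess unlabeled TNYL-RAW peptide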
The depositor's hits bear a star; / = no result given; [ ] = dose if it differs, or a comment. This is a sample that favours compounds with a hit; in the whole collection about 3.2% have one here.

SMILES	FAK inh	PLK1 kinase inh	hDAT+cocaine	HIV Rev-RRE inh	PLK1 PBD inh	EphB4 ephrin blk
CC(=O)Oc1cccc(N2C(=O)C3C4C=CC(C4=C(C)C)C3C2=O)c1 (stereo unspecified)	-0.3	-12.5	-8.95*	4.0	-12.3	-1.9
COCOc1ccc(C=O)c(OCOC)c1	/	/	-1.05	/	/	/
CCOC(=O)Cc1csc(NC(=O)c2c(-c3c(F)cccc3Cl)noc2C)n1	0.2	-6.8	4.31*	16.5	-0.7	3.9
CCOC(=O)C(NCc1ccco1)(NC(=O)c1ccccc1)C(F)(F)F (stereo unspecified)	-0.5	-0.9	-0.945	-2.5	18.8	-6.0
CCC(C(=O)OCC(=O)Nc1c(C)n(C)n(-c2ccccc2)c1=O)c1ccccc1 (stereo unspecified)	0.5	-15.6	0.405	6.2	-16.2	-0.2
O=C(O)CSc1nc2ccccc2o1	1.9	-1.9	-8.58*	7.0	-16.0	1.5
CCn1c(SCC(=O)N2CCCc3ccccc32)nnc1-c1c[nH]c2ccccc12	0.6	-7.9	0.986	15.3	-19.7	-0.6
CCn1c(SC(C)C)nnc1-c1c[nH]c2ccccc12	-3.9	64.7*	-0.0672	0.3	-8.9	-5.6
COc1ccc(C)cc1-n1nnnc1SCc1csc(C)n1	4.1	-0.7	-8.25*	5.4	0.7	-0.8
Fc1ccc(NCc2cccnc2)cc1F	0.9	1.7	-0.809	41.2*	-12.4	-1.4
CCN(CC)C(=O)CSc1nc2sc(C)c(C)c2c(=O)[nH]1	0.8	16.9	3.5*	0.9	7.1	-8.7
O=C(Cn1nc(Cc2cccnc2)c2ccccc2c1=O)NCc1ccc(F)cc1	-0.9	-12.5	-0.345	-1.3	-12.2	-9.4
N#CC1=C(N)c2ccccc2CC12CCCCC2	1.8	-2.2	0.0566	3.9	-5.0	-1.1
Cc1csc(NC(C)c2nc3cc(C(F)(F)F)ccc3n2CCCO)n1 (stereo unspecified)	/	/	-2.65*	/	/	/
CCOC(=O)CSc1nnc(-c2c[nH]c3ccccc23)n1CC	-0.3	67.7*	0.283	-0.4	-15.7	0.3
O=C(NCc1ccco1)c1cc(-c2ccccc2)nn1CC1CC(c2cccnc2)=NO1 (stereo unspecified)	/	/	2.15*	/	/	/
CC1=C(OC(=O)c2ccccc2)C(C)(C)C(c2ccc(Br)cc2)OC1=O (stereo unspecified)	1.7	-15.5	0.661	16.4	-0.8	-2.9
COc1ccc(C(=O)NC(C)(C)C)cc1S(=O)(=O)N1CCCC1	0.0	-6.8	0.315	2.6	-22.7	1.7
OCCN1CCN(c2nc(-c3ccccc3)c3cc(Cl)ccc3n2)CC1	-0.9	-7.6	0.659	3.0	-36.4	-9.8
COc1ccc(C(=O)NC(NC(=S)Nc2ccc(S(N)(=O)=O)cc2)C(Cl)(Cl)Cl)cc1 (stereo unspecified)	-2.0	-6.9	-2.29*	-0.9	-12.6	4.2
Cc1cccc(-n2c(C)n[nH]c2=S)c1	2.9	-5.2	0.237	6.4	8.1	4.2
Cc1ccc(F)cc1NC(=O)C12CC3CC(C1)CC(n1cnc([N+](=O)[O-])n1)(C3)C2	-6.6	-5.7	1.18	2.7	-21.9	-5.4
COc1cc(CCC(=O)N2CCN(c3ccc(N4CCOCC4)nn3)CC2)cc(OC)c1OC	-0.7	-5.5	/	6.0	-35.4	1.8
NC(=O)C1CCN(c2ncnc3c(-c4ccccc4)nsc23)CC1	-0.8	14.8	-7.19*	-2.1	0.8	-2.2
O=c1/c(=C\c2ccc(O)cc2)sc2n1C(c1ccccc1)C(c1ccccc1)=NN=2 (stereo unspecified)	8.4	-5.7	0.807	41.1*	-97.2	0.0
SMILES	FAK inh	PLK1 kinase inh	hDAT+cocaine	HIV Rev-RRE inh	PLK1 PBD inh	EphB4 ephrin blk
COc1ccc(/C=N/Nc2ncc(-c3ccccc3)cn2)c(OC)c1	40.4*	-11.4	-0.0622	3.7	-5.9	0.2
CC(Oc1ccccc1Cl)C(=O)N(Cc1ccco1)C1CCS(=O)(=O)C1 (stereo unspecified)	/	/	-1.28	/	/	/
CCNc1oc(COc2cccc(C)c2)nc1C#N	0.3	-8.2	1.1	-0.5	15.9	-3.9
c1cc(-c2nnc3sc(C4CCCCC4)nn23)ccn1	/	/	-0.863	/	/	/
Cc1ccc(C(=O)CC2(O)C(=O)N(C)c3ccccc32)o1 (stereo unspecified)	-0.5	63.4*	-0.377	1.7	10.2	-5.1
Cc1nc(N)c2c(Cc3cccc4ccccc34)nn(C(C)(C)C)c2n1	/	/	0.00671	/	/	/
COc1ccc(C(=O)c2coc3ccc(O)c(CN4CCCCC4)c23)cc1	2.9	-15.6	3.53*	1.4	21.5	1.0
O=C(c1cccn2c(=O)c3ccccc3nc12)N1CCN(Cc2ccc3c(c2)OCO3)CC1	-1.6	9.7	3.16*	0.3	-29.0	0.3
CC(=O)N(C)C1=C(N2CCOCC2)C(=O)c2ccccc2C1=O	0.1	-2.5	-4.28*	6.0	9.1	-4.3
CC(C)(C)CN1C(N)=NC[C@@H]1Cc1ccc(O)cc1	/	/	-3.81*	/	/	/
COc1ccc2[nH]c(=O)c(CN(Cc3ccccc3)Cc3nnnn3CC3CCCO3)cc2c1 (stereo unspecified)	5.5	-7.0	0.137	16.1	-17.0	15.6*
CCCc1nnc(NC(=O)Cn2cnc3ccccc3c2=O)s1	7.0	2.0	0.471	7.3	-11.3	-8.5
CC1=CC(C)(C)N2C(=O)C3(C(C#N)=C(N)OC4=C3C(=O)CCC4)c3c(C)c(C)cc1c32 (stereo unspecified)	-1.8	-1.8	-0.401	1.6	2.0	1.4
CN(C)c1ccc(C=C2C(=O)OC(C)(C(C)(C)C)OC2=O)cc1 (stereo unspecified)	-5.4	-16.4	-0.604	63.5*	-13.3	-3.7
CCN1CCc2nc(NC(=O)c3ccc4c(c3)OCCO4)sc2C1	2.6	-15.5	0.14	36.4*	-30.3	0.4
COc1cc(S(=O)(=O)N2CCC(c3nc4ccccc4s3)CC2)ccc1S(=O)(=O)NC1CCCC1	1.2	-3.7	-0.324	12.1	13.4	-7.5
Cc1cc(NC(c2ccc(Cl)cc2)c2ccc3cccnc3c2O)no1 (stereo unspecified)	2.7	-1.8	-0.445	8.3	12.9	15.8*
CN(C)NC(=S)Nc1ccc2nc(-c3ccccn3)c(-c3ccccn3)nc2c1	3.5	-7.6	-0.229	18.6	19.3	-3.7
Cc1ccccc1Nc1nc(-c2sc(NC(=O)c3cccc(Cl)c3)nc2C)cs1	-4.1	-24.5	1.72*	2.8	-10.8	-2.9
CCOC(=O)C1=C(O)/C(=C\c2ccc(CNC(=O)C(=O)Nc3ccc(C)c(C)c3)o2)N=C1C	-0.7	-7.2	/	6.1	10.7	-1.5
Oc1sc(C=Nc2ccc(F)cc2)c2ccccc12	0.9	-10.3	0.221	109.4*[fluorescence artefact?]	-8.2	-3.9
